How the values were obtained:
Assay type in all cases: functional
Candida tropicalis = test: Antifungal activity against Candida tropicalis ATCC 1369 assessed as inhibition of microbial growth by NCCLS protocol based method
Summary of the method: (§1)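 Broth MIC50 determined following NCCLS guidelines in Sabouraud medium, with fungal suspension in 24-well format. Compound tested at 0.0625, 0.125, 0.5, 1, 2, 4, 8 and 16 μg/mL. Plates cultured statically at 35 °C. MIC50 is the lowest concentration giving 50% growth inhibition. Naftifine and fluconazole served as positive controls.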

Candida albicans = test: Antifungal activity against Candida albicans ATCC 10231 assessed as inhibition of microbial growth by NCCLS protocol based method; summary of the method: as §1
Aspergillus fumigatus = test: Antifungal activity against Aspergillus fumigatus KM8001 assessed as inhibition of microbial growth by NCCLS protocol based method; summary of the method: as §1
Nakaseomyces glabratus = test: Antifungal activity against Candida glabrata ATCC 0001 assessed as inhibition of microbial growth by NCCLS protocol based method; summary of the method: as §1
Pichia kudriavzevii = test: Antifungal activity against Candida krusei ATCC 6258 assessed as inhibition of microbial growth by NCCLS protocol based method; summary of the method: as §1

Row | MIC50 (Candida tropicalis) [µg/mL] | MIC50 (Candida albicans) [µg/mL] | MIC50 (Aspergillus fumigatus) [µg/mL] | MIC50 (Nakaseomyces glabratus) [µg/mL] | MIC50 (Pichia kudriavzevii) [µg/mL] | Compound
1 | 0.25 | 0.25 | > 16 | 1 | 0.5 | O=C(CNC(=O)c1ccc2ccccc2c1)NC(Cn1ccnc1)C(=O)c1ccccc1 (stereo not given)
2 | 0.5 | 0.25 | 8 | 0.25 | 1 | O=C(NC(Cn1ccnc1)C(=O)NC1CCCC1)c1ccc2ccccc2c1 (stereo not given)
3 | 0.25 | 0.125 | 8 | 0.25 | 0.25 | CN(CC(=O)NC(Cn1ccnc1)C(=O)c1ccccc1)C(=O)c1ccc2ccccc2c1 (stereo not given)
4 | 0.5 | 0.25 | > 16 | 0.25 | 0.5 | Cc1ccc(NC(=O)C(Cn2ccnc2)NC(=O)c2cccc3ccccc23)cc1 (stereo not given)
5 | 1 | 0.5 | 8 | 0.5 | 0.5 | CN(CC(=O)Nc1ccncc1)C(=O)c1cccc2ccccc12
6 | 1 | 0.5 | > 16 | 0.25 | 0.5 | O=C(NC(Cn1ccnc1)C(=O)NC1CCCCC1)c1cccc2ccccc12 (stereo not given)
7 | 0.125 | 0.25 | 8 | 0.5 | 0.25 | CC(NC(=O)c1ccc2ccccc2c1)C(=O)NC(Cn1ccnc1)C(=O)c1ccccc1 (stereo not given)
8 | 0.25 | 0.125 | 8 | 0.25 | 0.25 | Cc1ccc(NC(=O)C(Cn2ccnc2)NC(=O)c2ccc3ccccc3c2)cc1 (stereo not given)
9 | 0.25 | 0.25 | 8 | 0.5 | 1 | CN(CC(=O)Nc1ccncc1)C(=O)c1ccc2ccccc2c1
10 | 0.25 | 0.5 | > 16 | 0.5 | 0.25 | CN(CC(=O)NCc1cccnc1)C(=O)c1ccc2ccccc2c1
11 | 0.5 | 0.5 | > 16 | 1 | 1 | CC(C)C(NC(=O)c1ccc2ccccc2c1)C(=O)NC(Cn1ccnc1)C(=O)c1ccccc1 (stereo not given)
12 | 0.5 | 0.25 | > 16 | 0.5 | 1 | CC(C)C(NC(=O)c1cccc2ccccc12)C(=O)NC(Cn1ccnc1)C(=O)c1ccccc1 (stereo not given)
13 | 0.5 | 1 | 8 | 1 | 2 | CN(CC(=O)NCc1ccncc1)C(=O)c1cccc2ccccc12

Source: ChEMBL document CHEMBL4732095, “Novel naphthylamide derivatives as dual-target antifungal inhibitors: Design, synthesis and biological evaluation” (Eur J Med Chem, 2021)
